# Measurements from different studies.
# Each line is one published result; the experiments were not run side by side.
# Cyp2e1: Cytochrome P450 2E1 (Cyp2e1, Rattus norvegicus, UniProt P05182)
SMILES,tested on,assay,system,setting,measurement,value
COc1ccnc(C(=O)N[C@H]2COC(=O)[C@H](Cc3ccccc3)[C@@H](OC(=O)C(C)C)[C@H](C)OC2=O)c1OCOC(=O)C(C)C,,,rat,topical,LD50,> 5000 mg/kg
C=CC(=O)Nc1cccc(-c2snc3cc(-c4ccc(N)c(OC)c4)cnc23)c1,Calu-3,"cell growth or viability, resazurin",,,CC50,> 60 µM
CCCCCn1cc(C(=O)Nc2cccc3ccccc23)c2ccccc21,,metabolic stability,"Sprague-Dawley rat, liver microsomes","1 µM, pH 7.4",microsomal CLint,310 µL/min/mg
OCCCCO,Cyp2e1,"enzyme activity, inhibitor","Fischer 344 rat, liver microsomes","25 mM, 30 min",activity vs control,17%
O=C(O)C(F)(F)C(F)(F)C(F)(F)C(F)(F)C(F)(F)C(F)(F)C(F)(F)F,"Solute carrier organic anion transporter family member 1B3 (SLCO1B3, Homo sapiens, UniProt Q9NPD5)","transporter uptake, substrate",CHO,"1 min, pH 7.4",Km,91.6 µM
CC(C)(C)NC(=O)N[C@H](C(=O)N1C[C@H]2[C@@H]([C@H]1C(=O)NC(CC1CCC1)C(=O)C(N)=O)C2(C)C)C(C)(C)C (stereo partly shown),Calu-3,"cell growth or viability, MTT",,48 h,CC50,> 250 µM
O=c1c(O[C@@H]2O[C@H](CO)[C@@H](O)[C@H](O)[C@H]2O)c(-c2ccc(O)cc2)oc2cc(O)cc(O)c12,MCF7,"cell growth or viability, WST-1",,,IC50,15.7 µM
NC(=O)c1c(NC(=O)c2cnn3c(C(F)(F)F)cc(-c4ccccc4)nc23)sc2c1CCCC2,Calu-3,"cell growth or viability, MTT",,48 h,CC50,> 125 µM
CCN(CC)CCNC(=O)c1c(C)[nH]c(/C=C2\C(=O)Nc3ccc(F)cc32)c1C,Calu-3,"cell growth or viability, resazurin",,,CC50,45.7 µM
CCCCCn1nc(C(=O)Nc2cccc3ccccc23)c2ccccc21,,metabolic stability,"Sprague-Dawley rat, liver microsomes","1 µM, pH 7.4",microsomal CLint,430 µL/min/mg
C=CC1CO1 (stereo not shown),Cyp2e1,"enzyme activity, inhibitor","rat, liver microsomes",,Ki,24 µM
N=c1c2c(-c3ccccc3)c(-c3ccccc3)n(Cc3ccccc3)c2ncn1[C@H]1CC[C@H](O)CC1,,,"female minipig, plasma","intravenous, 0.25 mg/kg, single dose",clearance,0.6 mL/min/kg
Cc1ncc2n1-c1ccc(Cl)cc1C(c1ccccc1F)=NC2,,metabolic stability,"male rat, liver microsomes",1 µM,microsomal CLint,> 250 µL/min/mg
